What all share (format): functional, cell-based
For assay [1], the system named is U-937. Nature of the assay: Cytotoxicity against human U937 cells after 48 hrs by MTT assay. A digest of the protocol: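 U937 cells were grown in RPMI with 2 mM L-glutamine, 10% FBS and 1% pen/strep, for no more than 10 passages. 3 × 10^3 cells per well were plated and incubated overnight at 37 °C in 5% CO2, then exposed to serial dilutions (1-50 µM) for 48 h. MTT (5 mg/mL stock) was added for 3 h, followed by lysis in 50% DMF/20% SDS at pH 4.5. OD was read at 620 nm, and viability was expressed against 0.1% DMSO controls.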
On the technique in general: Tetrazolium dyes change colour on reduction, which living cells bring about.

For assay [2], the system named is FRO. As to the kind of experiment: (§1) Cytotoxicity against human FRO cells after 48 hrs by MTT assay. A digest of the protocol:
(§2)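 Adherent lines from ATCC, grown in DMEM with 2 mM L-glutamine, 10% heat-inactivated FBS and 1% pen/strep, used for up to 10 passages. 3 × 10^3 cells were seeded per well and left overnight at 37 °C in 5% CO2. Serial dilutions (1-50 µM) were added for 48 h. MTT (5 mg/mL stock) was added for 3 h, then solubilised in 50% DMF/20% SDS at pH 4.5. OD was read at 620 nm, with viability given as % of 0.1% DMSO controls.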

Assay [3] deals with M14. As to the kind of experiment: Cytotoxicity against human M14 cells after 48 hrs by MTT assay. Put shortly:
as §2

In assay [4] the test system is T98G. As to the kind of experiment: Cytotoxicity against human T98G cells after 48 hrs by MTT assay. Put shortly:
as §2

For assay [5], the system named is MCF7. Nature of the assay: Cytotoxicity against human MCF7 cells after 48 hrs by MTT assay. A digest of the protocol:
as §2

Assay [6] concerns SAOS-2. Nature of the assay: Cytotoxicity against human Saos2 cells after 48 hrs by MTT assay. A digest of the protocol:
as §2

Assay [7] relates to A549. Nature of the assay: Cytotoxicity against human A549 cells after 48 hrs by MTT assay. A digest of the protocol: as §2
Assay [8] in a line: as §1. Put shortly: as §2

Calls of active or inactive are those of the source. No cut-off for these calls is given here. A value given as a limit tells only on which side of the number the result lay.

Usually IC50 stands for the concentration needed to halve the response being measured. The low end stands for greater potency, the high end for weaker potency.

As to `C=C1C[C@@H](O[C@@H]2O[C@H](CO)[C@@H](O)[C@H](O)[C@H]2O)[C@@H]2C(C)(C)[C@@H](O)CC[C@@]2(C)[C@@H]1COc1ccc2ccc(=O)oc2c1`, the result in assay [1], in assay [2], in assay [3], in assay [4], in assay [5] and in assay [6] was inactive. In assay [7], the result was inactive.

Take `CC1(C)[C@H](O)CC[C@]2(C)[C@@H]1C=C[C@](C)(O)[C@H]2COc1ccc2ccc(=O)oc2c1`: the result in assay [1], in assay [2], in assay [3], in assay [4], in assay [5] and in assay [6] was inactive. In addition, the outcome in assay [7] was inactive.

As to `C=C1C[C@@H](O[C@@H]2O[C@H](CO[C@@H]3OC[C@](O)(CO)[C@H]3O)[C@@H](O)[C@H](O)[C@H]2O)[C@@H]2C(C)(C)[C@H](O)CC[C@@]2(C)[C@@H]1COc1ccc2ccc(=O)oc2c1`, the outcome in assay [1], in assay [2], in assay [3], in assay [4], in assay [5] and in assay [6] was inactive. In addition, the outcome in assay [7] was inactive.

Turning to `CC1=CC[C@@H]2C(C)(C)[C@H](O)CC[C@@]2(C)[C@@H]1COc1ccc2ccc(=O)oc2c1` [FESELOL], the IC50 in assay [1] (U-937, 48 h) is 8 µM; in assay [8], more than 10 µM; in assay [3] (M14, 48 h), more than 10 µM; in assay [4], more than 10 µM; in assay [5] (MCF7, 48 h), more than 10 µM; in assay [6] (SAOS-2, 48 h), more than 10 µM. In addition, the IC50 in assay [7] (A549, 48 h) was more than 10 µM.

On to `C=C1C[C@@H](O[C@@H]2O[C@H](CO)[C@@H](O)[C@H](O)[C@H]2O)[C@@H]2C(C)(C)[C@H](O)CC[C@@]2(C)[C@@H]1COc1ccc2ccc(=O)oc2c1`, for which the outcome in assay [1], in assay [2], in assay [3], in assay [4], in assay [5] and in assay [6] was inactive. Further, the outcome in assay [7] was inactive.
